Source: PMC6482435 (Biochemistry, 2019)

Experiments:
Experiment in all cases: Yeast-based OR sensor, GFP dose-response
Format in all cases: cell-based
OR2T4 = biological target: T1, OR2T4 (Homo sapiens, UniProt Q8NH00); details: for OR-dependent activation, conclusion in words: OR2T4 vs no OR control; for increase in the signal after activation: OR2T4, dose-response curve, compared to DMSO control; for increase in percent GFP expression compared to the no receptor control: OR2T4 vs empty-vector control strain; for EC50: GFP expression, 4 h, 0-1000 μM chemical, 1% DMSO
T1 sequence (Q8NH00 1-348): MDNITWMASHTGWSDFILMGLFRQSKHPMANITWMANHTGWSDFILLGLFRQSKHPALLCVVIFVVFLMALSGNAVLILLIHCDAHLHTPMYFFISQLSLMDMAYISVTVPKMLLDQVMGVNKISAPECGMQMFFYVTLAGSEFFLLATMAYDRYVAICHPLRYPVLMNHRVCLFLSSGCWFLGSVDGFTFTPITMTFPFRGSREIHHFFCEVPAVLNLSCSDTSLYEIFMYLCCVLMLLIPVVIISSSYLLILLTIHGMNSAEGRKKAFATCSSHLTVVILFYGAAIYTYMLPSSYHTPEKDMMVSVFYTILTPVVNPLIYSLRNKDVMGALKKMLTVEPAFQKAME
Outline: (§1)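 Yeast-codon-optimized human OR in S. cerevisiae PPY140 (Δfar1 Δste2 Δsst2) with PFIG1-eGFP reporter. Cells pre-grown 18 h at 15 °C in SD(HL–), exposed to test compound 0–1000 μM final, 1% DMSO, 4 h at 30 °C. Flow-cytometric geometric mean GFP, 10000 cells; triplicate; two-tailed t test vs DMSO; empty-vector strain run same day; EC50 from dose-response fit.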

OR2A7 = biological target: T2, OR2A7 (Homo sapiens, UniProt Q96R45); details: for OR-dependent activation, conclusion in words: OR2A7 vs no OR control; for EC50: GFP expression, 4 h, 0-1000 μM chemical, 1% DMSO
T2 sequence (Q96R45 1-310): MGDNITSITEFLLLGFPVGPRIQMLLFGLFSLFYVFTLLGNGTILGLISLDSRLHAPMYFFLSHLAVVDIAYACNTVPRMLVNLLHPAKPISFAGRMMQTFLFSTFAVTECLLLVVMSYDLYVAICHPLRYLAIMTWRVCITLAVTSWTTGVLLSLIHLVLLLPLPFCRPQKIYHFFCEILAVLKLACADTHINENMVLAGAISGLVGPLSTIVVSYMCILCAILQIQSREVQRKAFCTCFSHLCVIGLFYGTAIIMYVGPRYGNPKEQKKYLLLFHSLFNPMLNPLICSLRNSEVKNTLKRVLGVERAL
Outline: as §1

OR10S1 = biological target: T3, OR10S1 (Homo sapiens, UniProt Q8NGN2)
T3 sequence (Q8NGN2 1-331): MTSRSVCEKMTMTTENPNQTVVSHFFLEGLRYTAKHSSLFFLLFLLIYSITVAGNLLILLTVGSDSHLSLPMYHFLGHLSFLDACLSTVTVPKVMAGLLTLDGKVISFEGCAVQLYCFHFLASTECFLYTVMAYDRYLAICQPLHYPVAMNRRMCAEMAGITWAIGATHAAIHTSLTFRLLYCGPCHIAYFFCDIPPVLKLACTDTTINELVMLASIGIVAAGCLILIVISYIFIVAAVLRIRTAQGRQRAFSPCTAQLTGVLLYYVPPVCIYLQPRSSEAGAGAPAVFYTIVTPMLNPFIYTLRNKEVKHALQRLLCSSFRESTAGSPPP
Outline: as §1

OR2W3 = biological target: T4, OR2W3 (Homo sapiens, UniProt Q7Z3T1)
T4 sequence (Q7Z3T1 1-314): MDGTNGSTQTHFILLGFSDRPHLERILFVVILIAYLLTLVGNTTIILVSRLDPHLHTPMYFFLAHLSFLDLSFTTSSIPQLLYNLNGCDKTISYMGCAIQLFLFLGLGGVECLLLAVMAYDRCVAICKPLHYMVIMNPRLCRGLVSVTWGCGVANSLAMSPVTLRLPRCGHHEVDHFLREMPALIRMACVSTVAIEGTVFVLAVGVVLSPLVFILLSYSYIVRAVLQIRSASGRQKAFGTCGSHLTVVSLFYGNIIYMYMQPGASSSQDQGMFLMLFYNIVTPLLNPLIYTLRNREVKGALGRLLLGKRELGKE
Outline: as §1

OR2L13 = biological target: T5, OR2L13 (Homo sapiens, UniProt Q8N349); details: OR2L13, dose-response curve, compared to DMSO control
T5 sequence (Q8N349 1-312): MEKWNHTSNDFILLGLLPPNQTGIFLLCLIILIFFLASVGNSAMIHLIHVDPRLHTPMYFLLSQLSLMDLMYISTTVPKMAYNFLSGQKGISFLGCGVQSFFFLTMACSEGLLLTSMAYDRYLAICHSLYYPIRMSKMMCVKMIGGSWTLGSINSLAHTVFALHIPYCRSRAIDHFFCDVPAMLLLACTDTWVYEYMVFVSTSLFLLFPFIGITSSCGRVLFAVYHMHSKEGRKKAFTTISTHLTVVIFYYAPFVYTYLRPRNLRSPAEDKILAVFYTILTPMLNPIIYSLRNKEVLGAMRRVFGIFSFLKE
Outline: as §1

OR51B5 = biological target: T6, OR51B5 (Homo sapiens, UniProt Q9H339); details: for increase in the signal after activation: OR51B5, dose-response curve, compared to DMSO control
T6 sequence (Q9H339 1-312): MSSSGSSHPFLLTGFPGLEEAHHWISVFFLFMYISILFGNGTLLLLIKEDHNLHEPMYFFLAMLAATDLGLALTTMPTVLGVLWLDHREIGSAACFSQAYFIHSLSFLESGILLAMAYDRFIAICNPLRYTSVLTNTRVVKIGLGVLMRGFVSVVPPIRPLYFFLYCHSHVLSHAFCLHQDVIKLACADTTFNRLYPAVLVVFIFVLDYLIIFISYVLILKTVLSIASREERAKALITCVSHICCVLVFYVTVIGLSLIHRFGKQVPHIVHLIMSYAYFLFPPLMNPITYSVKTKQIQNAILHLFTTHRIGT
Outline: as §1

OR2A42 = biological target: T7, OR2A42 (Homo sapiens, UniProt Q8NGT9)
T7 sequence (Q8NGT9 1-310): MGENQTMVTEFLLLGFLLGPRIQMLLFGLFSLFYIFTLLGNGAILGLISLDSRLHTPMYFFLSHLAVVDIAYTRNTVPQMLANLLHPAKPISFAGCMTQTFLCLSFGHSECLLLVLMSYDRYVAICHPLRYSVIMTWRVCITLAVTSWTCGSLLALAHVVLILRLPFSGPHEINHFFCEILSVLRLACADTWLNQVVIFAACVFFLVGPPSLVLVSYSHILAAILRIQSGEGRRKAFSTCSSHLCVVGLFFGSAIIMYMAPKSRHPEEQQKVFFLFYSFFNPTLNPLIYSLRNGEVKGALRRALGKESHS
Outline: as §1

With CC(C)(C)c1ccccc1 [TBB, tert-butylbenzene] the “OR-dependent activation, conclusion in words” value (from here on “OR-dependent activation”) (OR2T4) was “not OR dependent” and the “OR-dependent activation” value (OR2A7) was “not OR dependent”.
CCCCCCCCC=O [nonanal] was tested, and the “increase in the signal after activation” value (OR10S1; OR10S1, dose-response curve, compared to DMSO control) was > 2 fold and the “OR-dependent activation” value (OR10S1; OR10S1 vs no OR control) was “the no OR control shows a similar increase in GFP expression”.
In the case of CC(C)=CCC/C(C)=C\CO [nerol], the “signal after activation (in words)” value (OR2W3; OR2W3, dose-response curve, Figure S1) is reported as “did not result in a significant increase in the signal after activation”.
C=C1CCC2CC1C2(C)C (stereo not drawn) [β-pinene, beta-pinene] was tested, and the “weaker response than with α-pinene” value (OR2A7; OR2A7, response relative to α-pinene) was 18%.
With CCCCCCCCCCCCO [dodecanol, 1-dodecanol] the “increase in the signal after activation” value (OR2L13) was > 2 fold.
With CCCCCCCCCCCC(=O)O [dodecanoic, lauric acid] the “increase in the signal after activation” value (OR51B5) was > 2 fold.
In the case of CCCCCCCCCCC=O [undecanal], the “increase in the signal after activation” value (OR2L13) is reported as > 2 fold, the “increase in the signal after activation” value (OR2T4) is reported as > 2 fold and the “increase in percent GFP expression compared to the no receptor control” value (OR2T4) is reported as 2.3 fold. The “OR-dependent activation” value (OR2T4) was “confirmed ligand”.
For CC1=CCC2CC1C2(C)C (stereo not drawn) [α-pinene, alpha-pinene], the EC50 (OR2T4; EC50, OR2T4 yeast sensor) was 659 µM, the “increase in the signal after activation” value (OR2T4) was > 2 fold and the “maximal level of GFP expression of OR2T4, higher than that of OR2A7” value (OR2T4; OR2T4 relative to OR2A7) was 63%. The “increase in percent GFP expression compared to the no receptor control” value (OR2T4) was 3 fold, the “OR-dependent activation” value (OR2T4) was “confirmed ligand” and the EC50 (OR2A7; EC50, OR2A7 yeast sensor) was 412 µM. The “increase in the signal after activation” value (OR2A7; OR2A7, dose-response curve, compared to DMSO control) was > 2 fold, the “increase in percent GFP expression compared to the no receptor control” value (OR2A7; OR2A7 vs empty-vector control strain) was 2.3 fold and the “OR-dependent activation” value (OR2A7) was “confirmed ligand”.
For CC(C)=CCC/C(C)=C/CC/C(C)=C/CO [farnesol], the EC50 (OR51B5; EC50, OR51B5 yeast sensor, GFP expression, 4 h, 0-1000 μM chemical, 1% DMSO) was 181 µM, the “increase in the signal after activation” value (OR51B5) was > 2 fold and the “OR-dependent activation” value (OR51B5; OR51B5, on/off behavior of the response) was “nonspecifically activates GFP expression”. The “increase in percent GFP expression compared to the no receptor control” value (OR51B5; OR51B5 vs empty-vector control strain) was 3 fold, the “EC50 (fit to dose-response curve)” value (OR2W3; OR2W3 yeast sensor, GFP expression, Figure S6) was “do not fit a dose–response curve” and the “increase in the signal after activation” value (OR2A42; OR2A42, dose-response curve, compared to DMSO control) was 2 fold. For the same compound, the “OR-dependent activation” value (OR2A42; OR2A42 vs no OR control) was “not a ligand”, the “EC50 (fit to dose-response equation)” value (OR2A42; OR2A42 yeast sensor, GFP expression) was “could not be fitted” and the “increase in the signal after activation” value (OR2T4) was > 2 fold. The “OR-dependent activation” value (OR2T4) was “not a ligand”, the EC50 (OR2T4; OR2T4 yeast sensor) was “could not be fitted” and the EC50 (OR2A7; OR2A7 yeast sensor) was “do not fit a dose–response curve”.
